# Results collected from several papers.
# Target: RAC-gamma serine/threonine-protein kinase (AKT3, Homo sapiens, UniProt Q9Y243)
SMILES,read-out,action,technique,concentration,endpoint,result
CO[C@@H](C)c1c(Nc2ccc([C@H](N(C)C(=O)C3CCS(=O)(=O)CC3)C(F)(F)F)cc2)cnc2cc(Cl)nn12,cell-free assay,,competition with immobilised ligand,1 µM,remaining binding,100%
COc1cc2ncnc(Nc3ccc(Oc4ccccc4)c(C)c3C)c2cc1OC,enzyme activity,inhibitor,,1 µM,inhibition,1%
CN1CCC2(CC1)NC(=O)c1c(c3ccc(Cl)c(Cl)c3n1C)C2C#N (racemic),thermal stability,,DSF,10 µM,ΔTm,0 °C
CNC(=O)c1cc(Oc2ccc(NC(=O)Nc3ccc(Cl)c(C(F)(F)F)c3)cc2)ccn1,enzyme activity,inhibitor,,0.3 µM,inhibition,-4%
O=C1Nc2ccc(Cl)cc2C1=Cc1cc(Cl)c(O)c(Cl)c1,cell-free assay,,,0.5 µM,remaining signal,96.9%
CCCOc1ccc(OC)c(F)c1C(=O)c1ccc(C(=O)N[C@@H]2CNC[C@H]2NC(=O)c2ccc3[nH]ncc3c2)cc1,enzyme activity,inhibitor,,50 nM,remaining activity,97%
Cc1sc(C(=O)NC2COC2)cc1-n1cc(NC(=O)Nc2c(F)cccc2Cl)cn1,enzyme activity,inhibitor,,10 µM,remaining activity,94.8%
N#CCCc1ccc2c(c1)-c1[nH]c3ccc([N+](=O)[O-])cc3c1CC(=O)N2,cell-free assay,,,0.5 µM,remaining signal,95.5%
CN(c1ccnc(CNc2nc(Nc3ccc4c(c3)CC(=O)N4)ncc2C(F)(F)F)n1)S(C)(=O)=O,cell-free assay,,competition with immobilised ligand,1 µM,remaining binding,100%
Nc1ncnc2occ(-c3ccc(NC(=O)Nc4cc(C(F)(F)F)ccc4F)cc3)c12,cell-free assay,inhibitor,,20 µM,remaining signal,85%
Cc1cnc(NC2CCOCC2)nc1-n1cnc(C(=O)NC(CN)c2cc(F)cc(Cl)c2)c1 (stereo not shown),enzyme activity,inhibitor,radiometric,1 µM,remaining activity,78%
CN1CC(Oc2cnc(C#N)cc2-c2ccn3nc(NC(=O)C4CC4)cc3c2)C1,enzyme activity,inhibitor,,1 µM,inhibition,7%
CS(=O)(=O)N1CCCC(NC(=O)[C@H](CCC2CCCCC2)NC(=O)c2ccc(CNC(=O)c3cnc4ccccn34)cc2)C1 (stereo partly shown),cell-free assay,,competition with immobilised ligand,0.1 µM,remaining binding,100%
Cn1c2c(c3ccc(Cl)c(Cl)c31)C(C#N)C1(CCN(C(=O)OC(C)(C)C)CC1)NC2=O (racemic),thermal stability,,DSF,10 µM,ΔTm,-0.1 °C
Cn1nc(C(=O)NCc2ccc(C(=O)O)cc2)cc1-c1ccc2[nH]ccc2c1,cell-free assay,,competition with immobilised ligand,0.1 µM,remaining binding,88%
Cn1c2c(Cl)c(Cl)ccc2c2cc(N)[nH]c(=O)c21,thermal stability,,DSF,10 µM,ΔTm,0.3 °C
Cc1c(NC(=O)c2cc(C(N)=O)nc3cc(F)ccc23)c(C(F)(F)F)nn1Cc1ccc(C(C)(C)C)cc1,cell-free assay,,competition with immobilised ligand,1 µM,remaining binding,100%
O=C(Nc1cnn(-c2csc(C(=O)NC3COC3)c2)c1)Nc1c(F)cccc1Cl,enzyme activity,inhibitor,,5 µM,remaining activity,97.6%
Cn1c2c(Cl)c(Cl)ccc2c2cn[nH]c(=O)c21,thermal stability,,DSF,10 µM,ΔTm,0.1 °C
O=c1nc(-c2ccccn2)sc2ccccc12,binding,,competition with immobilised ligand,1 µM,remaining binding,100%
CNc1cccc2cc(C(=O)Nc3ccc(C(=O)O)cc3)c(=O)[nH]c12,enzyme activity,inhibitor,,10 µM,inhibition,5.8%
CCN1CCC2(CC1)NC(=O)c1c(c3ccc(Cl)c(Cl)c3n1C)C2C#N (racemic),thermal stability,,DSF,10 µM,ΔTm,-0.2 °C
CC(C)(C)c1nc2c(s1)c1nc(N)ncc1c1ccc(NS(=O)(=O)c3c(F)cccc3F)c(F)c12,enzyme activity,inhibitor,radiometric,1 µM,remaining activity,89%
Cn1c2c(Cl)c(Cl)ccc2c2cc[nH]c(=O)c21,thermal stability,,DSF,10 µM,ΔTm,0 °C
CC/C(=N\NC(=O)NCc1cccc(O)c1)c1ccc(O)c(C)c1O,enzyme activity,inhibitor,,0.1 µM,inhibition,22.8%
C#Cc1cccc(Nc2ncnc3cc(OCCOC)c(OCCOC)cc23)c1,cell-free assay,,,0.5 µM,remaining signal,74.6%
CC(=O)N1CCC(c2ccc(C(=O)NC3=NCCN3)cc2C(F)(F)F)CC1,cell-free assay,,competition with immobilised ligand,1 µM,remaining binding,100%
CCN(CC)CCNC(=O)c1c(C)[nH]c(/C=C2\C(=O)Nc3ccc(F)cc32)c1C,cell-free assay,,,0.5 µM,remaining signal,71.7%
O=C(Nc1ccc(Oc2ccc(F)cc2)cc1)N1CCc2ncccc2[C@H]1c1ccc(F)cc1,cell-free assay,,competition with immobilised ligand,1 µM,remaining binding,95%
Cn1c2c(c3ccc(Cl)c(Cl)c31)C(C#N)C1(CCOCC1)NC2=O (stereo not shown),thermal stability,,DSF,10 µM,ΔTm,-0.1 °C
O=C1NC(=O)c2cc(Nc3ccc(F)cc3)c(Nc3ccc(F)cc3)cc21,cell-free assay,,,0.5 µM,remaining signal,100%
